Data: ChEMBL document CHEMBL2169742, “Design, synthesis, and biological evaluation of novel transrepression-selective liver X receptor (LXR) ligands with 5,11-dihydro-5-methyl-11-methylene-6H-dibenz[b,e]azepin-6-one skeleton” (J Med Chem, 2012)
Calls of active or inactive are those of the source. The rule behind the calls is not given here.

How the values were obtained:
[1] = Transrepressional activity at LXR in C57BL/6J mouse peritoneal macrophages assessed as inhibition of LPS-induced IL-1beta mRNA expression at 10 uM incubated for 6 hr prior to LPS-challenge measured after 18 hrs by RT-PCR analysis
How it was run: (§1)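 Thioglycollate-elicited peritoneal macrophages (wild-type C57BL/6J or LXRα-null, 8–10 weeks) were plated at 4 × 10⁶/well and pretreated with compound 6 h before LPS 100 ng/mL. Cells were harvested after 18 h. il-6 and il-1β mRNA were measured by real-time quantitative PCR, normalized to GAPDH.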

[2] = target: T1, Oxysterols receptor LXR-beta (Homo sapiens, UniProt P55055); test: Transactivational agonist activity at human LXRbeta transfected in HEK293 cells expressing CMX-Gal4N assessed as luciferase activity after 16 hrs by reporter gene assay; assay type: cell-based
T1 sequence (P55055 whole entry): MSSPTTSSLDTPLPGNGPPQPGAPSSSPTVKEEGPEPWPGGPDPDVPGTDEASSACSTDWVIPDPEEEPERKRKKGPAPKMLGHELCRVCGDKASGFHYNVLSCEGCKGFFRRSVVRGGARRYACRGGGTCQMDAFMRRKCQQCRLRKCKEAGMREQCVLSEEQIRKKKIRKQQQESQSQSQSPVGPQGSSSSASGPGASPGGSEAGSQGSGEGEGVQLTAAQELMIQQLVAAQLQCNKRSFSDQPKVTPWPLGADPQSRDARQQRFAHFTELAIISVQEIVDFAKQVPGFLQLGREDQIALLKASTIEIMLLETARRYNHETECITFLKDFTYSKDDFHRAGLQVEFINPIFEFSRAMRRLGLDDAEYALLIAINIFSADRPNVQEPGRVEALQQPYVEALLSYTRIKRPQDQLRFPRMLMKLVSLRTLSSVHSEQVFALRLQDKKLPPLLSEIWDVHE
How it was run: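 Gal4-hLXRα or Gal4-hLXRβ chimera (15 ng) cotransfected with tk-MH100×4-luc reporter (50 ng) and CMX-β-gal (10 ng) into HEK293 cells by calcium phosphate. Luciferase was normalized to β-gal, in triplicate.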

[3] = target: T2, Oxysterols receptor LXR-alpha (Homo sapiens, UniProt Q13133); test: Transactivational agonist activity at human LXRalpha transfected in HEK293 cells expressing CMX-Gal4N assessed as luciferase activity after 16 hrs by reporter gene assay; assay type: cell-based
T2 sequence (Q13133 whole entry): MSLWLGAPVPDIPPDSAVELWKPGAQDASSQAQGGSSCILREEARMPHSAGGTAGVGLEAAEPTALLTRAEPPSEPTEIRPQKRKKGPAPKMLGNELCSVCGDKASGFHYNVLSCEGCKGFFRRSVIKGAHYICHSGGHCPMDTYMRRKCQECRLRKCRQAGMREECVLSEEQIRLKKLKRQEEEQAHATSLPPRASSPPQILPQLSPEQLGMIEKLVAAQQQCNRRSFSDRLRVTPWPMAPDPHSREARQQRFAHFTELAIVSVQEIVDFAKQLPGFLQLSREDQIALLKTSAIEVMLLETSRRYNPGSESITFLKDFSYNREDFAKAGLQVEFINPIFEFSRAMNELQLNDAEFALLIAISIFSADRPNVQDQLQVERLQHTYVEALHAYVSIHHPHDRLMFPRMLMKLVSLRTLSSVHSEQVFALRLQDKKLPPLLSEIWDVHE

[4] = test system: Peritoneal macrophage cell; test: Inhibition of LPS-induced IL-6 production in LXRalpha,LXRbeta-deficient C57BL/6J mouse peritoneal macrophages at 10 uM incubated for 6 hrs prior to LPS-challenge measured after 18 hrs by ELISA; assay type: functional, cell-based
How it was run: (§2)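 Thioglycollate-elicited peritoneal macrophages came from 8–10-week LXRα/β-null mice on C57BL/6J background, harvested 4 days post-injection. They were adhered, rested 24 h and plated at 2 × 10⁵/well, then pretreated with compound 6 h before LPS 10 ng/mL. Supernatant mIL-6 was measured by ELISA after 18 h; means ± SE of ≥3 independent measurements, ANOVA.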

[5] = target: T2, Oxysterols receptor LXR-alpha; test: Transactivational agonist activity at human LXRalpha transfected in HEK293 cells expressing CMX-Gal4N assessed as luciferase activity after 16 hrs by reporter gene assay relative to N-(4-(1,1,1,3,3,3-hexafluoro-2-hydroxypropan-2-yl)phenyl)-N-methylbenzamide; assay type: cell-based; settings: read-out: Efficacy
[6] = test system: Peritoneal macrophage cell; test: Inhibition of LPS-induced IL-6 mRNA expression in LXRalpha-deficient C57BL/6J mouse peritoneal macrophages at 10 uM incubated for 6 hrs prior to LPS-challenge measured after 18 hrs by RT-PCR analysis; assay type: functional, cell-based; how it was run: as §1
[7] = target: T1, Oxysterols receptor LXR-beta; test: Transactivational agonist activity at human LXRbeta transfected in HEK293 cells expressing CMX-Gal4N assessed as luciferase activity after 16 hrs by reporter gene assay relative to N-(4-(1,1,1,3,3,3-hexafluoro-2-hydroxypropan-2-yl)phenyl)-N-methylbenzamide; assay type: cell-based; settings: read-out: Efficacy
[8] = test system: Peritoneal macrophage cell; test: Inhibition of LPS-induced IL-1beta mRNA expression in LXRalpha-deficient C57BL/6J mouse peritoneal macrophages at 10 uM incubated for 6 hrs prior to LPS-challenge measured after 18 hrs by RT-PCR analysis; assay type: functional, cell-based; how it was run: as §1
Liver X receptor = target: T3, Liver X receptor (Homo sapiens, UniProt Q13133+P55055); test: Transrepressional activity at LXR in human TPA-activated THP1 cells assessed as inhibition of LPS-induced IL6 production incubated for 6 hrs prior to LPS-challenge measured after 18 hrs by ELISA; assay type: cell-based; settings: thp-1
T3 sequence (Q13133 whole entry): T2 sequence (Q13133 whole entry)
T3 sequence (P55055 whole entry): T1 sequence (P55055 whole entry)

[9] = Transrepressional activity at LXR in C57BL/6J mouse peritoneal macrophages assessed as inhibition of LPS-induced IL-6 mRNA expression at 10 uM incubated for 6 hr prior to LPS-challenge measured after 18 hrs by RT-PCR analysis; how it was run: as §1
[10] = Induction of LPS-induced IL-6 production in LXRalpha,LXRbeta-deficient C57BL/6J mouse peritoneal macrophages at 10 uM incubated for 6 hrs prior to LPS-induction measured after 18 hrs by ELISA; assay type: cell-based; settings: peritoneal macrophage cell; how it was run: as §2
[11] = Induction of LPS-induced IL-6 production in LXRalpha,LXRbeta-deficient C57BL/6J mouse peritoneal macrophages at 3 uM incubated for 6 hrs prior to LPS-induction measured after 18 hrs by ELISA; assay type: cell-based; settings: peritoneal macrophage cell; how it was run: as §2

inhibition [1]	EC50 [2]	EC50 [3]	IC50 (Liver X receptor)	inhibition [9]	Structure (SMILES)	inhibition [4]	Emax [5]	inhibition [6]	Emax [7]	inhibition [8]	Activity [10]	Activity [11]
Active	0.77 µM	1.7 µM	5.8 µM	Active	C=C1c2ccccc2C(=O)N(C)c2ccc(C(O)(C(F)(F)F)C(F)(F)F)cc21	inactive	45%	inactive	73%	inactive	Toxic	–
–	–	–	–	–	O=S(=O)(c1ccccc1)N(CC(F)(F)F)c1ccc(C(O)(C(F)(F)F)C(F)(F)F)cc1 [T091317]	–	124%	–	118%	–	–	Toxic
